# Screening results from PubChem BioAssay.
# E-selectin induc – E-selectin induction on HUVECs. P16581. HUVEC E-selectin immunofluorescence imaging; normalized: neutral wells 0, TNF-alpha wells 100. activation, % at 7.58 µM. actives 0.37% (n = 260,000);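 active means mean E-selectin-positive cell signal at least 10% of the positive control, reached in at least 60% of replicates, without over 20% cell loss; inconclusive means no rule given, readout overlaps actives, possibly toxicity-flagged; inactive means the rest, including those meeting only one limit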
# Target sequence (P16581 whole entry, looked up): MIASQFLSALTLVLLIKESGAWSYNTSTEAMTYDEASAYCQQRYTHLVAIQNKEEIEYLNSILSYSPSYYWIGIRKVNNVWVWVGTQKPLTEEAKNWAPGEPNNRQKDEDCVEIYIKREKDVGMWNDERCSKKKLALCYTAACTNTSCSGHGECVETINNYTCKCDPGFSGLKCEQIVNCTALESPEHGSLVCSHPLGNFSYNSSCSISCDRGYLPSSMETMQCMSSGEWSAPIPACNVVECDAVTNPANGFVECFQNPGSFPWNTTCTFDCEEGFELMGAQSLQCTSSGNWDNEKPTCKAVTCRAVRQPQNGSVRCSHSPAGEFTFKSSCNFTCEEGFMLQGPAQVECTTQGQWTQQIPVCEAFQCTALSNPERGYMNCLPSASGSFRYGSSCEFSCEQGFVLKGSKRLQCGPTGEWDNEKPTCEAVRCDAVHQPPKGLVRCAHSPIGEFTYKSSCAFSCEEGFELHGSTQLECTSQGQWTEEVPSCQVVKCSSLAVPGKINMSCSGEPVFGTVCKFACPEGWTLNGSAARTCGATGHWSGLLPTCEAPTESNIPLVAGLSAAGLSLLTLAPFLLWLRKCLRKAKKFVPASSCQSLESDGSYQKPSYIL
#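 assay system = HUVEC, human umbilical vein endothelial cells | input = 3,000 HUVEC seeded per well | medium = EGM-2 growth medium on 0.1% gelatin-coated wells | dosing = one compound dose added by pin transfer | signal = immunofluorescence imaging | read-out basis = % PE-positive cells | control set = TNF-alpha, DMSO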
# DENV2 CPE rescue – protects cells from dengue virus 2 cytopathic effect; DENV2-infected cells, cytopathic effect rescue, plate reader; CPE inhibition, % at 9.99 µM; actives 1.7% (n = 350,000); AID 651640; in the data active means CPE inhibition above about 20%, passing the limit was not always enough; inconclusive means no clear call, values can overlap the other calls; tested in BHK-21 cells;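 further: 0% = median of neutral control wells and 100% = median of positive control wells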
# C2C12 statin – protects C2C12 myotubes from simvastatin toxicity; AID 602340; rescue of ATP level, % at 7.49 µM; ATP luminescence, 48 h; scaled: DMSO 0, geranylgeraniol control 100; actives 0.78% (n = 330,000);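 active means mean ATP rescue above about 67%, or every replicate alone reaching that limit, limit read from the data, passing the limit was not always enough; inconclusive means no clear call, values can overlap the other calls; inactive means mean under the limit and some replicate under it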;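 further: myotubes were challenged with 10 µM simvastatin during compound exposure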
# * marks the source's active call; other numbers are inactive results; ? = inconclusive; / = no result given. Compounds with a hit are over-represented: about 2.2% of the library has one in this group of screens.
SMILES,E-selectin induc,DENV2 CPE rescue,C2C12 statin
Cc1cccc(N=O)n1,-0.1,-0.5,/
C[C@@H](O)C#Cc1ccc([C@@H]2[C@@H](CO)N3CCCCN(CC4CCOCC4)C[C@@H]23)cc1,-0.3,-2.1,/
O=C(Oc1ccc(C(=S)N2CCOCC2)cc1Br)c1ccccc1F,/,/,148.7*
C[C@@H]1CN([C@@H](C)CO)C(=O)c2cc(NC(=O)Nc3ccc(F)cc3)ccc2O[C@@H](C)CCCCO[C@@H]1CN(C)C(=O)Nc1ccc2c(c1)OCO2,0.4,23.0*,/
Cc1nc2c3ccccc3nc(SCC(=O)c3ccc(Cl)cc3)n2n1,/,/,-3.3
Fc1ccc(N2CCN(C3CCC(c4ccccc4)CC3)CC2)cc1 (configuration not stated),0.0,-0.3,-0.5
CN(C)C(=O)C[C@H]1C=C[C@H](NC(=O)Nc2cccc(F)c2)[C@@H](CO)O1,16.4,10.2,-3.0
CC(C)NC(=O)Nc1ccc2c(c1)C(=O)N(C)[C@H]1CC[C@@H](CC(=O)NCC3CCCCC3)O[C@H]1CO2,0.1,35.0*,-6.5
COc1ccc(CN(C)C[C@H]2Oc3ccc(NC(=O)Nc4ccc(C(F)(F)F)cc4)cc3C(=O)N([C@@H](C)CO)C[C@H]2C)cc1,-0.1,4.3,-21.2
COCC#Cc1cnc2c(c1)C(=O)N([C@H](C)CO)C[C@@H](C)[C@@H](CN(C)C(=O)c1cccc(F)c1)O2,0.1,0.3,1.0
O=C(NCCOc1ccccc1)C1CCC(=O)N(CCc2ccccn2)C1 (configuration not stated),/,1.5,1.2
C[C@@H]1CN([C@@H](C)CO)C(=O)c2cc(NC(=O)Cn3cnnn3)ccc2O[C@@H]1CN(C)Cc1ccc(C(=O)O)cc1,/,2.4,-0.4
COc1ccc(CN(C)C[C@@H]2Oc3c(NS(=O)(=O)c4ccc(F)cc4)cccc3C(=O)N([C@@H](C)CO)C[C@@H]2C)cc1,1.5,-0.7,22.0
Cc1noc(C)c1NC(=O)N(C)C[C@H]1Oc2c(NC(=O)C3CCOCC3)cccc2C(=O)N([C@H](C)CO)C[C@H]1C,0.1,8.1,-13.0
O=C(CN1CCOCC1)NCC[C@@H]1CC[C@@H](NC(=O)Cc2ccccn2)[C@H](CO)O1,-0.2,-1.6,0.7
CC(C)OC1=CC(=O)OC(c2cccc(Cl)c2)C1 (configuration not stated),0.1,30.9*,/
CC(C)N1C(=O)CCC1C(=O)N1CCC(Cc2ccccc2)CC1 (configuration not stated),-1.7,-0.8,131.6*
CCC(=O)N1CCCCN2[C@@H](CO)[C@H](c3ccc(C#Cc4cccnc4)cc3)[C@@H]2C1,-0.3,1.4,-1.5
COCCNC(=O)CSc1nc2ccccc2c2nc(C)nn12,0.0,/,124.0*
CO[C@@H]1CN(C)C(=O)c2cc(NC(=O)Nc3cc(F)ccc3F)ccc2OC[C@@H](C)N(C)C[C@@H]1C,-0.1,-8.4,-4.4
C[C@@H]1CN([C@@H](C)CO)C(=O)c2cc(NC(=O)Nc3cccc4ccccc34)ccc2O[C@@H](C)CCCCO[C@H]1CN(C)C(=O)CCCN(C)C,3.7,5.1,/
C/C=C/c1cnc2c(c1)C(=O)N([C@H](C)CO)C[C@H](C)[C@H](CN(C)C(=O)Nc1ccccc1F)O2,0.0,0.5,-5.8
Cc1cc(C)cc(OCc2nc(-c3cccnc3)no2)c1,/,-1.7,/
CC(C)NC(=O)N1[C@@H](CO)[C@@H](c2ccccc2)C12CN(Cc1cc(F)cc(F)c1)C2,0.4,2.5,/
CC(C)NC(=O)Nc1ccc2c(c1)CC(=O)N([C@H](C)CO)C[C@H](C)[C@@H](CN(C)Cc1ccc(Oc3ccccc3)cc1)O2,37.4*,8.0,59.5
SMILES,E-selectin induc,DENV2 CPE rescue,C2C12 statin
CNC[C@H]1OCCCC[C@@H](C)Oc2ccc(NS(=O)(=O)c3c(C)noc3C)cc2C(=O)N([C@@H](C)CO)C[C@H]1C,0.0,-16.8,/
COc1ccc(-c2cnc3c(c2)C(=O)N([C@H](C)CO)C[C@@H](C)[C@H](CN(C)C)O3)cc1,-0.3,3.0,19.1
CN1CCN(C(=O)/C=C/c2ccc(Cl)c(Cl)c2)CC1,0.3,6.1,/
COc1ccc(NC(=O)N(C)C[C@@H]2Oc3ccc(NS(=O)(=O)c4c(C)noc4C)cc3C(=O)N([C@H](C)CO)C[C@@H]2C)cc1,-2.2,89.7*,32.5
C[C@@H]1CN([C@@H](C)CO)C(=O)c2cc(N(C)C)ccc2O[C@@H](C)CCCCO[C@@H]1CN(C)Cc1ccncc1,-0.1,6.8,21.3
C[C@@H]1CN([C@H](C)CO)S(=O)(=O)c2ccc(-c3ccccc3)cc2O[C@@H]1CN(C)C(=O)Cc1ccccc1,-0.4,-6.2,-57.3
O=c1ccn([C@@H]2O[C@H](CO)[C@@H](O)[C@H]2O)c(=O)[nH]1,-0.1,-0.8,-2.2
CC(C)(C)OC(=O)NC(CC(=O)OCc1ccccc1)C(=O)O (configuration not stated),/,47.1*,4.5
CC(=O)Nc1ccc(CNc2nc(NC(C)C)nc3cc(-c4ccccc4)sc23)cc1,32.6*,10.3,-6.0
C[C@@H]1CN([C@@H](C)CO)C(=O)Cc2cc(NC(=O)NC3CCCCC3)ccc2O[C@@H]1CN(C)S(=O)(=O)c1ccc(Cl)cc1,/,-7.5,-73.4
Cc1ccc(S(=O)(=O)n2nc(-c3ccco3)nc2SCc2ccccc2)cc1,/,/,108.8*
CO[C@H](CN(C)C(=O)c1cnccn1)[C@H](C)CN([C@H](C)CO)S(=O)(=O)c1ccc(F)cc1,0.0,?,4.6
C[C@@H]1CCCCO[C@H](CN(C)C(=O)Cc2ccccc2)[C@H](C)CN([C@H](C)CO)C(=O)c2cc(NC(=O)Nc3ccc(F)cc3)ccc2O1,-0.2,-4.6,/
COc1ccc2c(Cl)c(-c3nnc(SCC(=O)c4ccccc4)n3C)sc2c1,/,/,116.3*
O=C(NC1CCCC1)N1CCCCN2[C@H](CO)[C@@H](c3ccc(-c4cncnc4)cc3)[C@@H]2C1,-0.3,33.9*,/
CC(C)NC(=O)Nc1ccc2c(c1)C(=O)N([C@@H](C)CO)C[C@H](C)[C@@H](CN(C)Cc1ccc(C(F)(F)F)cc1)OCCCC[C@@H](C)O2,/,11.5,/
CCOc1ccc(S(=O)(=O)N2CCC(C(=O)NCc3cccnc3)CC2)cc1,41.1*,-9.9,/
Cc1noc(C)c1S(=O)(=O)Nc1ccc2c(c1)C(=O)N([C@H](C)CO)C[C@@H](C)[C@H](CN(C)Cc1ccc(C(=O)O)cc1)OCCCC[C@@H](C)O2,0.7,12.5,/
CN(C)C(=O)c1cccc(-c2ccc([C@H]3[C@@H](CO)N4C(=O)CN(C(=O)C5CCCCC5)C[C@@H]34)cc2)c1,-0.2,13.0,/
O=C(Cc1ccccc1)N1C[C@H]2[C@@H](c3ccccc31)[C@@H](CO)N2C(=O)c1cccc(F)c1,0.8,36.9*,2.3
COC(=O)C1=C[C@@H](C(=O)OC)[C@@H]2C3=C(C(=O)[C@@]2(C)NC(=O)c2ccccc2)[C@H](C)n2c(=O)n(C)c(=O)n2[C@@H]3C1,0.0,-0.1,12.4
C[C@H](CO)N1C[C@H](C)[C@H](CN(C)Cc2ccccn2)Oc2cc(C#C[C@@H](C)O)ccc2S1(=O)=O,-0.2,0.3,2.8
O=C(Nc1nc(-c2ccccn2)cs1)c1ccc([N+](=O)[O-])o1,/,-4.7,240.5*
CS(=O)(=O)N1CCCCN2[C@H](CO)[C@@H](c3ccc(-c4cccc(C#N)c4)cc3)[C@@H]2C1,0.5,-3.8,-12.3
C[C@@H]1CN([C@@H](C)CO)C(=O)c2cc(NC(=O)C3CCCCC3)ccc2O[C@H]1CN(C)C(=O)Nc1ccc(F)cc1,-2.5,2.0,-3.8
CO[C@H]1CN(C)C(=O)c2cc(NC(=O)c3ccc(F)cc3)ccc2OC[C@@H](C)NC[C@@H]1C,0.0,/,-2.0
COCCNC(=O)C[C@H]1CC[C@H]2[C@@H](COc3ccc(NC(=O)c4cc(C)on4)cc3C(=O)N2C)O1,0.0,1.6,-8.1
